This series in a line: Toxicity liver stage against HepG2, at 10uM. The series is classed as cell-based. Details: test concentration 10 uM, cell line HepG2-A16-CD81EGFP. To be noted: human, HepG2-A16-CD81EGFP cells; read-out: INHIBITION
Put shortly: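 Uninfected HepG2-A16-CD81EGFP cells, 3 × 10^3 per well, 1536-well, plated on prespotted compound at 10 μM final, parasite-free screening media added to match infected plates; puromycin 10 μM positive, DMSO 0.5% negative; run in parallel with 48 h PbLuc assay at 37 °C, 5% CO2; viability by CellTiter-Glo luminescence, normalized to controls.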
As for `Cc1ccc(CNC2(Cc3cc(-c4ccccn4)on3)COC2)o1`, the cytotoxicity at 10 µM amounted to 8.91%. To `C[C@@H](O)CNC(=O)c1nc(Cc2c(Cl)cccc2Cl)no1` belongs 0.483%; to `Cn1cc(C(=O)NCC(Cc2cccc(F)c2)N2CCCCC2=O)nn1` (stereo not drawn), -1.13%. Under `Cc1cccc(NC(=O)C2CSc3ncc(C)c(=O)n3C2)n1` (stereo not drawn) stands 0.0115%; under `CCOCC1COCCC12CCN(C(=O)C1=CCCCC1)CC2` (stereo not drawn), -3.09%. Regarding `CC1N(C)C(=O)COC12CCN(C(=O)CCc1ccccc1)CC2` (stereo not drawn), the cytotoxicity at 10 µM came out at 0.227%. Under `CS(=O)(=O)N1CCO[C@@H]2CN(C(=O)COC3CCCC3)C[C@@H]2C1` stands 7.04%; under `Cc1cnc(N2CCC3(CC2)CC(NC(=O)C(C)C)CO3)nc1` (stereo not drawn), 8.19%; under `COc1ccc(OC)c(NC(=O)CSc2ccc3nncn3n2)c1`, -14.2%. To `COc1ccc(N2CCNC(C(N)=O)C2)cc1` (stereo not drawn) belongs -4.8%; to `COCC(=O)N1CCC(c2cc(-c3ccc(N)nc3)cc(C)n2)CC1`, 2.06%; to `CC(=O)N1CCCC1c1nc(C)no1` (stereo not drawn), -14.8%. Under `COCC(=O)N1CCCC1c1nccnc1Nc1ncccn1` (stereo not drawn) stands -2.69%.

As to `CC(=O)NCCNC(=O)Nc1ccc(Br)cc1C(C)C`, the cytotoxicity at 10 µM worked out at 6.54%. Regarding `O=C(CN(Cc1cccs1)C1CCS(=O)(=O)C1)NC1CCCCC1` (stereo not drawn), the cytotoxicity at 10 µM was -7.53%. In the case of `CCn1cc(NC(=O)NCCN2CCCCCC2=O)cn1`, the cytotoxicity at 10 µM worked out at 0.107%. Under `Cn1cnnc1C1CCCN(c2nc3ccccc3o2)C1` (stereo not drawn) stands -17.4%.

Turning to `CC(C)c1ccc(S(=O)(=O)NC2CCN(CC(F)(F)F)C2)cc1` (stereo not drawn), the cytotoxicity at 10 µM is 9.19%. To `CCN(Cc1ccoc1)C(=O)Nc1ccccc1CN(C)C(C)=O` belongs 4.55%; to `CCOc1ncccc1C(=O)NC1CC(=O)N(CC(F)(F)F)C1` (stereo not drawn), 4.43%.

Regarding `Cc1n[nH]c(C)c1CNC(=O)NC1CCCN(c2ccccc2F)C1` (stereo not drawn), the cytotoxicity at 10 µM is -2.57%. Turning to `O=C(c1ccon1)N1CCN(c2ccncc2Cl)CC1`, the cytotoxicity at 10 µM came to 2.22%. To `CCC(C)(NCC(N)=O)c1nccs1` (stereo not drawn) belongs 7.3%. To `CC(NC(=O)CCCc1nc(C(C)(C)C)no1)c1nnc2n1CCC2` (stereo not drawn) belongs -0.527%; to `Cc1cnn(CCNCC(O)c2ccc(F)c(F)c2)c1` (stereo not drawn), -0.796%.

For the compound `CCc1nnc2n1CCN(C(=O)c1ccccc1OCC1CC1)C2`, the cytotoxicity at 10 µM is 2.3%. Under `c1ccc(CCN2CCOC3(CCc4ccccc43)C2)nc1` (stereo not drawn) stands -4%; under `COC(=O)c1ccc(/C=C/c2ncc(C(=O)O)s2)cc1`, -7.11%; under `CN(c1ncnc2sccc12)C1CCCN(c2cccnn2)C1` (stereo not drawn), 0.0357%. Take `COCCN(CCN(C)C)C(=O)NC1CC1`: the cytotoxicity at 10 µM was -1.78%. In the case of `COc1ccc2c(c1)C(NCCc1c(C)noc1C)CCCO2` (stereo not drawn), the cytotoxicity at 10 µM was -2.79%. To `CCc1nc(CNc2ccc(C(=O)NCc3ccco3)cc2C)no1` belongs 2.4%; to `COC(=O)C(O)C1CCN(Cc2cccc(-n3cccn3)c2)CC1` (stereo not drawn), -16.5%; to `Cc1cccc(N(CCC(N)=O)CC(=O)Nc2ccccc2)c1`, -9.5%. Take `Cc1ccccc1C(C)(C)CNC(=O)CN(C)c1cnccn1`: the cytotoxicity at 10 µM was -2.21%. To `CCCC(=O)NC1CCCN(Cc2cccs2)C1` (stereo not drawn) belongs -3.25%; to `COCC1CN(C(=O)Nc2ccc(Cl)cc2Cl)CCO1` (stereo not drawn), 4.26%. For `CCc1nsc(NC2CCCn3nc(COC)nc32)n1` (stereo not drawn), the cytotoxicity at 10 µM amounted to 14.1%. Under `OCC1CCCN1c1cc(NCCNc2ccccn2)ncn1` (stereo not drawn) stands -20.1%; under `Cn1ccnc1CNC(=O)N1CCCC(Cc2nccn2C)C1` (stereo not drawn), 2.63%; under `CCC(=O)N1CCN(C(=O)c2ccc(OC)o2)[C@H]2CS(=O)(=O)C[C@H]21`, 0.224%. As to `COCc1noc(CCNC(=O)c2cc(C)c(C)[nH]c2=O)n1`, the cytotoxicity at 10 µM was -4.71%. Under `Cc1cccc(C(C(=O)N2CC(Oc3ccccc3F)C2)N(C)C)c1` (stereo not drawn) stands -0.572%. To `CN1CCN(C2CCCC2)C(CCO)C1` (stereo not drawn) belongs 0.456%; to `CCc1nc(N2CCCC(CCOC)(C(=O)O)C2)ncc1C` (stereo not drawn), 4.11%; to `CN(C)CC1(O)CCCN(c2ccnc3c(C(F)(F)F)cccc23)C1` (stereo not drawn), -4.55%. Under `CCN(CC)C(=O)[C@@H]1C[C@@H](NC(=O)c2ccoc2)CN1C` stands 2.37%; under `C[C@@H]1CN(C(=O)CSc2nncn2C)C[C@@]1(O)C1CC1`, -15.7%; under `Cc1ccc(CCNc2nccc(-c3cc(C(=O)O)ccn3)n2)o1`, -2.86%.

Turning to `CCC(CO)N(Cc1cccnc1)C(=O)c1ccncc1F` (stereo not drawn), the cytotoxicity at 10 µM came out at 2.59%.

`CC(C)(C)CNCC1(O)CCCN(Cc2ccccc2F)C1=O` (stereo not drawn): the cytotoxicity at 10 µM is 9.04%. `CN1Cc2nnc(C3CCOCC3)n2C(Cc2c[nH]cn2)C1` (stereo not drawn): the cytotoxicity at 10 µM was -12.1%.

`COc1ccccc1OC1CN(C(=O)c2ccc(C(C)=O)s2)C1`: the cytotoxicity at 10 µM was determined as 2.01%. To `COc1ncc(CN2CCC3(CCCN(CC4CCCCC4)C3)C2)cn1` (stereo not drawn) belongs -6.8%; to `CC1(C)OC(=O)N(CCOc2ccc(F)cc2)C1=O`, -8.68%; to `CCN(CC1CCCN(CCc2cccc(OC)c2)C1)C(=O)CO` (stereo not drawn), 9.34%.

Consider `CN(C)S(=O)(=O)N1CC[C@]2(O)CCN(c3ncccn3)C[C@@H]2C1`, for which the cytotoxicity at 10 µM came out at 5.74%. To `COCc1cc(NCC(F)(F)F)n2nccc2n1` belongs 17%; to `CCn1ccnc1-c1nc2cc(S(=O)(=O)N3CCCC3)ccc2n1C`, -22.3%; to `CCn1cc(CN(C)C(=O)c2cccc(CCC(C)(C)O)c2)cn1`, -0.0444%. Under `O=C(CCc1c[nH]cn1)N1CC[C@@H](c2ccc3ccccc3c2)[C@H](O)C1` stands -4.04%; under `O=C(c1ccccn1)N1CCCC(c2nccn2Cc2ccncc2)C1` (stereo not drawn), -14.1%; under `CC(C(=O)N1CCCC1)N1CCC(c2nccn2CC2CCC2)CC1` (stereo not drawn), -1.96%. Under `Cn1nccc1CNC(=O)CCn1nc(C(F)(F)F)c(Cl)c1C1CC1` stands -3.33%. As for `O=C(NCCn1ccnc1)c1ccn(-c2ccccc2F)n1`, the cytotoxicity at 10 µM worked out at 0.533%.

Consider `Cc1cc(C)c(CNC(=O)N(C)Cc2ccc(F)cc2)c(=O)[nH]1`, for which the cytotoxicity at 10 µM was -9.12%. To `Cc1ccc(C(C)NCc2c(C(C)C)nn(C)c2N2CCOCC2)o1` (stereo not drawn) belongs -4.79%; to `O=S1(=O)CCC(N(Cc2nc(-c3ccccn3)no2)Cc2cccs2)C1` (stereo not drawn), -4.54%; to `CNS(=O)(=O)c1ccc(C(=O)N2CCCC2c2ccccc2C)o1` (stereo not drawn), -6.23%. To `Cc1ccc(NC2CCN(C(=O)CCc3cscn3)CC2)nn1` belongs -9.2%. Under `COc1cccc(CN2CCCC(Cn3nc(C)nc3C)C2)c1` (stereo not drawn) stands -13.4%; under `CC(C(=O)NCc1ccc(N2CCCCC2)nc1)n1cncn1` (stereo not drawn), -10.3%; under `O=C(CN1CCCC1c1noc(C2CC2)n1)N1CCc2ccccc21` (stereo not drawn), -5.86%. Turning to `Cc1nn(C)c(N2CCOCC2)c1CNC1CCc2ccccc21` (stereo not drawn), the cytotoxicity at 10 µM is -0.704%. To `Cc1ccc(C(CNC(=O)c2c(C)noc2C(C)C)N(C)C)cc1` (stereo not drawn) belongs -12.4%; to `CN(Cc1nc(-c2ccoc2)no1)C1CCCN(c2cccnn2)C1` (stereo not drawn), -14.8%. To `CN(C)c1ccc(C(=O)N2CCN(CC(O)C(C)(C)C)CC2)nn1` (stereo not drawn) belongs -19.2%; to `Cc1cc(CN2CCOC(CNc3cccnn3)C2)no1` (stereo not drawn), -18.4%. As to `CN(Cc1ccc(N2CCOCC2)cc1)C(=O)Cn1cccnc1=O`, the cytotoxicity at 10 µM is -18.4%. `COC(=O)CC(NC(=O)c1ccc(OC)cc1OC)c1cccs1` (stereo not drawn): the cytotoxicity at 10 µM is -0.554%. Under `Cc1cnn(CCNCc2ccc(OCc3ccncc3)cc2)c1` stands -2.99%.

As for `Cc1cnn(CC2CCCCN2C(=O)Cc2c(C)nn(C)c2C)c1` (stereo not drawn), the cytotoxicity at 10 µM is -13%. To `Cn1ccnc1CN1CCOC(Cn2cccn2)C1` (stereo not drawn) belongs -6.07%; to `COc1cccc(CNC(=O)c2cccnc2SC(C)C)c1`, -1.35%; to `CC1CCCCN1CCNC(=O)c1ccn(-c2ccccc2)n1` (stereo not drawn), -15.2%. For `Cc1cnc(C(=O)N2CCCC(n3nc(C)nc3C)C2)cn1` (stereo not drawn), the cytotoxicity at 10 µM is -12%. Under `CC(NC(=O)NCC1(c2ccc(F)cc2)CCC1)c1nncn1C` (stereo not drawn) stands -3.59%. As to `CNC(=O)c1ccc(CN(C(=O)c2scnc2C)C2CC2)cc1`, the cytotoxicity at 10 µM was -3.09%. Under `Cc1ccc(Cl)cc1N1CCC(CNC(=O)CC(F)(F)F)C1` (stereo not drawn) stands -9.7%; under `Cc1noc(CCCC(=O)NC(C)c2cn(-c3ccccc3)nn2)n1` (stereo not drawn), -8.18%; under `Fc1ccc(-c2cnc(CN3CCCC3Cn3cccn3)o2)cc1` (stereo not drawn), -7.52%. As for `Cc1cc(C)n(C2CN(CC(O)c3ccc(F)cc3)C2)n1` (stereo not drawn), the cytotoxicity at 10 µM is -13%. Under `Cc1cc(C(=O)NCCn2nc3ccccn3c2=O)[nH]n1` stands -4.92%; under `COCC1c2c(cnn2CC2CC2)CCN1Cc1nccs1` (stereo not drawn), -1.21%.

With `CC(=O)N1CCN(c2cc(C3CCNCC3)ccn2)CC1`, the cytotoxicity at 10 µM came out at 6.91%. To `COc1ncccc1CN1CCn2c(C(=O)N3CCCC3)cnc2C1` belongs 8.28%; to `CCc1cnc(N2C[C@@H]3C[C@H](C(=O)NCC(C)C)[C@H](C2)O3)nc1`, 12%; to `NC(=O)NCC(=O)N1C[C@@H]2CC[C@H]1CN(Cc1cscn1)C2`, 8.86%.

The record behind these values is ChEMBL document CHEMBL4513216, “Probing the Open Global Health Chemical Diversity Library for Multistage-Active Starting Points for Next-Generation Antimalarials” (ACS Infect Dis, 2020).
